Results published in ChEMBL document CHEMBL4715831, “Design and synthesis of 2-((1H-indol-3-yl)thio)-N-phenyl-acetamides as novel dual inhibitors of respiratory syncytial virus and influenza virus A” (Eur J Med Chem, 2020).

Assays:
[1] = system: Respiratory syncytial virus; assay: Antiviral activity against GFP-fused wild-type RSV subgroup A Long infected in human HEp-2 cells measured 24 to 72 hrs post infection by fluorescence assay; format: functional, cell-based
In short: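 HEp-2 cells plated, then after 24 h infected with RSV-mGFP using 3-fold serially diluted inocula starting from 3 × 10^4 pfu/well. Compounds came from a 100 mM DMSO stock, diluted as indicated. RFU read at 479/517 nm at 24, 48 and 72 h post-infection, with non-infected cells as background. Mean ± SD of at least three experiments.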

[2] = Cytotoxicity against HEK293T cells assessed as reduction in cell viability measured after 48 hrs by CCK8 assay; format: cell-based, HEK-293T; details: human
In short: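 293T cells treated for 48 h with six compound concentrations from 12.5 to 200 μM, with DMSO-only cells as control. CCK-8 then added for 1 h at 37 °C and OD read at 450 nm. Mean ± SD of three experiments.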

[3] = system: Influenza A virus; assay: Antiviral activity against Influenza A virus A/WSN/33(H1N1) infected in HEK293T cells assessed as inhibition of viral replication at 20 uM pretreated for 2 hrs followed by viral infection and measured after 24 hrs by Gaussia luciferase reporter gene method relative to control; format: functional; details: A/WSN/1933(H1N1), HEK-293T, time 26 hrs
In short: (§1)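 Time-of-addition assay: compound at 20 μM added before infection or at infection (0 h) in HEK293T-Gluc cells infected with A/WSN/33 (H1N1). Supernatant Gaussia luciferase measured after 24 h with coelenterazine-h. Values normalized to the DMSO control, set as 100%; ribavirin positive control. Mean ± SD, three independent experiments.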

[4] = system: Influenza A virus; assay: Antiviral activity against Influenza A virus A/WSN/33(H1N1) infected in human HEK293T cells measured after 24 hrs by Gaussia luciferase reporter gene method; format: functional, organism-based; details: A/WSN/1933(H1N1); for EC50: HEK-293T
In short: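 HEK293T cells carrying a Gaussia luciferase reporter that is activated by IAV, infected with A/WSN/33 (H1N1) for 1 h at room temperature, then cultured 24 h at 37 °C with serially diluted compound. Supernatant Gluc read with coelenterazine-h (16.7 μM in PBS) as 0.5-s photon counts. Normalized to control set as 100%; ribavirin positive control; three experiments.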

[5] = system: Influenza A virus; assay: Antiviral activity against Influenza A virus A/WSN/33(H1N1) infected in HEK293T cells co-transfected with NP/PA/PB1/PB2 complex assessed as inhibition of viral replication after 24 hrs by mini-genome replicon system based luciferase assay; format: functional, organism-based; details: A/WSN/1933(H1N1); for EC50: HEK-293T
In short: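 Minigenome assay: vRNA transcription read as luciferase activity 24 h after transfection. Normalized to control set as 100%. Mean ± SD of three independent experiments.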

[6] = system: Influenza A virus; assay: Antiviral activity against Influenza A virus A/WSN/33(H1N1) infected in MDCK cells measured after 24 hrs by Gaussia luciferase reporter gene method; format: functional, organism-based; details: A/WSN/1933(H1N1)
In short: (§2)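 MDCK cells infected with IAV A/WSN/33 (H1N1) or H3N2 for 1 h at room temperature, then cultured in fresh DMEM with serially diluted compound for 24 h at 37 °C. Gluc activity in the medium read with coelenterazine-h (16.7 μM in PBS). Normalized to control set as 100%; ribavirin positive control; mean ± SD of three experiments.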

[7] = Safety index, ratio of CC50 for human HEp-2 cells to EC50 for GFP-fused wild-type RSV subgroup A long infected in human HEp-2 cells; format: toxicity, cell-based; details: read-out: Ratio CC50/EC50
[8] = Cytotoxicity against human HEp-2 cells assessed as reduction in cell viability measured after 48 hrs by MTS assay; format: cell-based
In short: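 HEp-2 cells plated; after 24 h, compound added and cells incubated 48 h. MTS (2 mg/ml) then added for 3 h at 37 °C in 5% CO2 and absorbance read at 490 nm. Untreated control set as 100%.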

[9] = system: Influenza A virus; assay: Antiviral activity against Influenza A virus A/WSN/33(H1N1) infected in HEK293T cells assessed as inhibition of viral replication at 20 uM measured after 24 hrs by Gaussia luciferase reporter gene method relative to control; format: functional; details: A/WSN/1933(H1N1), HEK-293T; in short: as §1
[10] = system: Influenza A virus; assay: Antiviral activity against Influenza A virus A/WSN/33(H1N1) infected in human HEK293T cells assessed as inhibition of viral replication at 10 uM measured after 24 hrs by Gaussia luciferase reporter gene method relative to control; format: functional; details: A/WSN/1933(H1N1), HEK-293T
[11] = system: Influenza A virus; assay: Antiviral activity against Influenza A virus A/WSN/33(H1N1) infected in HEK293T cells assessed as relative fluorescence intensity at 20 uM pretreated for 2 hrs followed by viral infection and measured after 24 hrs by Gaussia luciferase reporter gene method; format: functional, A/WSN/1933(H1N1); details: time 26 hrs; in short: as §1
[12] = system: Influenza A virus; assay: Antiviral activity against Influenza A virus A/WSN/33(H1N1) infected in HEK293T cells assessed as relative fluorescence intensity at 20 uM measured after 24 hrs by Gaussia luciferase reporter gene method; format: functional, A/WSN/1933(H1N1); in short: as §1
[13] = Antiviral activity against H3N2 infected in MDCK cells measured after 24 hrs by Gaussia luciferase reporter gene method; format: functional, cell-based, H3N2 subtype; details: Influenza A virus; in short: as §2
[14] = Safety index, ratio of CC50 for HEK293T cells to EC50 for antiviral activity against Influenza A virus A/WSN/33(H1N1) infected in human HEK293T cells; format: toxicity, cell-based; details: read-out: Ratio CC50/EC50
[15] = Cytotoxicity against human HEp-2 cells assessed as cell viability at 50 uM measured after 48 hrs by MTS assay relative to control; format: cell-based; details: read-out: Activity
[16] = system: Respiratory syncytial virus; assay: Antiviral activity against GFP-fused wild-type RSV subgroup A Long infected in human HEp-2 cells at 50 uM measured 24 to 72 hrs post infection by fluorescence assay relative to control; format: functional; details: time 24-72 hrs
[17] = system: Respiratory syncytial virus; assay: Antiviral activity against GFP-fused wild-type RSV subgroup A Long infected in human HEp-2 cells assessed as reduction in viral infection at 20 uM pretreated for 1 hr followed by viral infection measured 24 to 72 hrs post infection by fluorescence assay relative to control; format: functional, Respiratory syncytial virus type A; set-up: scale not given: the % may be the effect or the level left; details: time 24-73 hrs
In short: (§3)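 HEp-2 cells exposed to compound at 20 μM 1 h before RSV-mGFP infection (−1 h). GFP fluorescence read at 479/517 nm at 24, 48 and 72 h post-infection. Signal normalized to the DMSO control, set as 1; ribavirin was the positive control. Mean ± SD, three independent experiments.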

[18] = system: Respiratory syncytial virus; assay: Antiviral activity against GFP-fused wild-type RSV subgroup A Long infected in human HEp-2 cells assessed as reduction in viral infection at 20 uM measured 24 to 72 hrs post infection by fluorescence assay relative to control; format: functional, Respiratory syncytial virus type A; set-up: scale not given: the % may be the effect or the level left; details: time 24-72 hrs
In short: (§4)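 RSV-mGFP infection of HEp-2 cells with compound at 20 μM added at the time of infection (0 h). Fluorescence read at excitation 479 nm and emission 517 nm at 24, 48 and 72 h post-infection. Values normalized to the DMSO control, set as 1; ribavirin was the positive control. Mean ± SD of three independent experiments.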

[19] = system: Respiratory syncytial virus; assay: Antiviral activity against GFP-fused wild-type RSV subgroup A Long infected in human HEp-2 cells assessed as relative fluorescence intensity at 20 uM pretreated for 1 hr followed by viral infection measured 24 to 72 hrs post infection by fluorescence assay; format: functional, Respiratory syncytial virus type A; details: time 24-73 hrs; in short: as §3
[20] = system: Respiratory syncytial virus; assay: Antiviral activity against GFP-fused wild-type RSV subgroup A Long infected in human HEp-2 cells assessed as relative fluorescence intensity at 20 uM measured 24 to 72 hrs post infection by fluorescence assay; format: functional, Respiratory syncytial virus type A; in short: as §4

Compound	Activity [1]	EC50 [1]	CC50 at 48 h [2]	inhibition at 20 µM [3]	Activity [4]	EC50 [4]	inhibition [5]	EC50 [5]	EC50 [6]	selectivity ratio [7]	CC50 at 48 h [8]	inhibition at 20 µM [9]	inhibition at 10 µM [10]	RFU [11]	RFU [12]	EC50 [13]	selectivity ratio [14]	viability at 48 h, 50 µM [15]	inhibition at 50 µM [16]	other results
CCOc1ccccc1NC(=O)CSc1c[nH]c2cc(Cl)ccc12	Dose-dependent effect	5.58 µM	> 100 µM	99.7%	Dose-dependent effect	1.53 µM	Dose-dependent effect	1.98 µM	2.42 µM	5.36	29.9 µM	99.7%	> 85%	0.14	0.22	1.58 µM	> 65.4			
CCOc1ccccc1NC(=O)CSc1c[nH]c2ccccc12		11.8 µM								1.76	20.7 µM							65.2%	83.2%	
CCOc1ccccc1NC(=O)CSc1c[nH]c2c(Br)c(OC)ccc12	Dose-dependent effect	2.92 µM	> 100 µM	99.7%	Dose-dependent effect	1.9 µM	Dose-dependent effect	3.89 µM	3.25 µM	3.3	9.65 µM	99.7%	> 85%	0.14	0.28	1.5 µM	> 52.6			
CCOc1ccccc1NC(=O)CSc1c[nH]c2ccc(OC)cc12	Dose-dependent effect	4.82 µM	> 100 µM		Dose-dependent effect	1.27 µM				379	1830 µM		> 85%				> 79.4			Activity [17]: 99.4%; Activity [18]: 99.89%; RFU [19]: 0.06; RFU [20]: 0.11
O=C(CSc1c[nH]c2ccccc12)Nc1ccc(Cl)c(Cl)c1		32.7 µM								1.15	37.5 µM							81.8%	77.1%	
